From ChEMBL document CHEMBL3627671, “Novel derivatives of nitro-substituted salicylic acids: Synthesis, antimicrobial activity and cytotoxicity” (Bioorg Med Chem, 2015)
In brackets after ≈: the same amount, converted by molar mass.

Columns and labels:
[1] = test system: Trichophyton mentagrophytes; assay: Antifungal activity against Trichophyton mentagrophytes 445 after 48 hrs by microdilution broth method; assay type: functional; settings: Trichophyton mentagrophytes, 445, 48 h
Klebsiella pneumoniae [2] = assay: Antibacterial activity against ESBL-positive Klebsiella pneumoniae J 14368/08 after 48 hrs by microdilution broth method; assay type: functional; settings: J 14368/08, 48 h
Outline: (§1)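 Mueller-Hinton broth microdilution (modified M07-A07), pH 7.4 (±0.2). Compounds dissolved in DMSO, tested at final 500 to 0.49 µmol/L. Inoculum in sterile water matched to 0.5 McFarland. Incubated in the dark, humid atmosphere, 35 °C, read at 24 and 48 h visually and at 540 nm. MIC taken as ≥95% growth reduction (IC95) versus control.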

Mycobacterium kansasii [3] = assay: Antimycobacterial activity against Mycobacterium kansasii 235/80 after 14 days; assay type: functional; settings: 235/80, 336 h
Outline: (§2)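 Šula's semisynthetic medium micromethod at 37 °C, read after 7, 14 and 21 days. The 1.0 McFarland suspension was diluted 10^-4. MIC determined. 6509/96 is a clinical isolate.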

Aspergillus fumigatus [4] = assay: Antifungal activity against Aspergillus fumigatus 231 after 48 hrs by microdilution broth method; assay type: functional; settings: Aspergillus fumigatus, 231, 48 h
Outline: (§3)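 CLSI M27-A3 broth microdilution in RPMI 1640 with glutamine, buffered to pH 7.0 with MOPS; DMSO diluent. Yeast inoculum 5 × 10^3 ± 0.2 CFU/mL. Moulds grown on Sabouraud agar 3–10 days before spore harvest, final inoculum 0.5-5 × 10^4 CFU/mL, checked in a Bürker chamber. Incubated dark, humid, 35 °C, read at 24 and 48 h visually and at 540 nm. MIC taken as ≥80% (yeasts) or ≥50% (filamentous) growth reduction versus control.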

Enterococcus sp. [5] = assay: Antibacterial activity against Enterococcus sp. J 14365/08 after 24 hrs by microdilution broth method; assay type: functional; settings: J 14365/08, 24 h; outline: as §1
Candida tropicalis [6] = assay: Antifungal activity against Candida tropicalis 156 after 48 hrs by microdilution broth method; assay type: functional; settings: Candida tropicalis, 156, 48 h; outline: as §3
Staphylococcus aureus [7] = assay: Antibacterial activity against methicillin-resistant Staphylococcus aureus H 5996/08 after 24 hrs by microdilution broth method; assay type: functional; settings: H 5996/08, 24 h
Pichia kudriavzevii [8] = assay: Antifungal activity against Candida krusei E28 after 24 hrs by microdilution broth method; assay type: functional; settings: E28, 24 h; outline: as §3
Trichosporon asahii [9] = assay: Antifungal activity against Trichosporon asahii 1188 after 48 hrs by microdilution broth method; assay type: functional; settings: Trichosporon asahii, 1188, 48 h; outline: as §3
[10] = Selectivity index, ratio of CI50 for human HepG2 cells to MIC100 for Mycobacterium tuberculosis H37Rv 331/88
Klebsiella pneumoniae [11] = assay: Antibacterial activity against Klebsiella pneumoniae D 11750/08 after 48 hrs by microdilution broth method; assay type: functional; settings: D 11750/08, 48 h; outline: as §1
[12] = test system: Staphylococcus epidermidis; assay: Antibacterial activity against Staphylococcus epidermidis H 6966/08 after 24 hrs by microdilution broth method; assay type: functional; settings: H 6966/08, 24 h; outline: as §1
Nakaseomyces glabratus [13] = assay: Antifungal activity against Candida glabrata 20/I after 24 hrs by microdilution broth method; assay type: functional; outline: as §3
Nakaseomyces glabratus [14] = assay: Antifungal activity against Candida glabrata 20/I after 48 hrs by microdilution broth method; assay type: functional; outline: as §3
Enterococcus sp. [15] = assay: Antibacterial activity against Enterococcus sp. J 14365/08 after 48 hrs by microdilution broth method; assay type: functional; settings: J 14365/08, 48 h; outline: as §1
Pseudomonas aeruginosa [16] = assay: Antibacterial activity against Pseudomonas aeruginosa CCM 1961 after 48 hrs by microdilution broth method; assay type: functional; settings: CCM 1961, 48 h; outline: as §1
Aspergillus fumigatus [17] = assay: Antifungal activity against Aspergillus fumigatus 231 after 24 hrs by microdilution broth method; assay type: functional; settings: Aspergillus fumigatus, 231, 24 h; outline: as §3
Mycobacterium kansasii [18] = assay: Antimycobacterial activity against Mycobacterium kansasii 6509/96 after 7 days; assay type: functional; settings: 6509/96, 168 h; outline: as §2
[19] = test system: Mycobacterium tuberculosis; assay: Antimycobacterial activity against Mycobacterium tuberculosis H37Rv 331/88 after 14 days; assay type: functional; settings: H37Rv 331/88, 336 h
Mycobacterium avium [20] = assay: Antimycobacterial activity against Mycobacterium avium 330/80 after 14 days; assay type: functional; settings: 330/80, 336 h
Trichosporon asahii [21] = assay: Antifungal activity against Trichosporon asahii 1188 after 24 hrs by microdilution broth method; assay type: functional; settings: Trichosporon asahii, 1188, 24 h; outline: as §3
Candida albicans [22] = assay: Antifungal activity against Candida albicans ATCC 44859 after 48 hrs by microdilution broth method; assay type: functional; settings: ATCC 44859, 48 h; outline: as §3
Pichia kudriavzevii [23] = assay: Antifungal activity against Candida krusei E28 after 48 hrs by microdilution broth method; assay type: functional; settings: E28, 48 h; outline: as §3
Staphylococcus aureus [24] = assay: Antibacterial activity against Staphylococcus aureus CCM 4516/08 after 24 hrs by microdilution broth method; assay type: functional; settings: CCM 4516/08, 24 h
Pseudomonas aeruginosa [25] = assay: Antibacterial activity against Pseudomonas aeruginosa CCM 1961 after 24 hrs by microdilution broth method; assay type: functional; settings: CCM 1961, 24 h; outline: as §1
Klebsiella pneumoniae [26] = assay: Antibacterial activity against Klebsiella pneumoniae D 11750/08 after 24 hrs by microdilution broth method; assay type: functional; settings: D 11750/08, 24 h; outline: as §1
Mycobacterium kansasii [27] = assay: Antimycobacterial activity against Mycobacterium kansasii 235/80 after 7 days; assay type: functional; settings: 235/80, 168 h; outline: as §2
HepG2 = assay: Cytotoxicity against human HepG2 cells after 24 hrs […]; assay type: cell-based; settings: HepG2, 24 h
Mycobacterium kansasii [28] = assay: Antimycobacterial activity against Mycobacterium kansasii 6509/96 after 21 days; assay type: functional; settings: 6509/96, 504 h; outline: as §2
Candida albicans [29] = assay: Antifungal activity against Candida albicans ATCC 44859 after 24 hrs by microdilution broth method; assay type: functional; settings: ATCC 44859, 24 h; outline: as §3
Escherichia coli [30] = assay: Antibacterial activity against Escherichia coli CCM4517 after 24 hrs by microdilution broth method; assay type: functional; settings: CCM4517, 24 h; outline: as §1
Klebsiella pneumoniae [31] = assay: Antibacterial activity against ESBL-positive Klebsiella pneumoniae J 14368/08 after 24 hrs by microdilution broth method; assay type: functional; settings: J 14368/08, 24 h; outline: as §1
Mycobacterium kansasii [32] = assay: Antimycobacterial activity against Mycobacterium kansasii 235/80 after 21 days; assay type: functional; settings: 235/80, 504 h; outline: as §2
[33] = test system: Staphylococcus epidermidis; assay: Antibacterial activity against Staphylococcus epidermidis H 6966/08 after 48 hrs by microdilution broth method; assay type: functional; settings: H 6966/08, 48 h; outline: as §1
Lichtheimia corymbifera [34] = assay: Antifungal activity against Absidia corymbifera 272 after 24 hrs by microdilution broth method; assay type: functional; settings: Lichtheimia corymbifera, 272, 24 h; outline: as §3
Lichtheimia corymbifera [35] = assay: Antifungal activity against Absidia corymbifera 272 after 48 hrs by microdilution broth method; assay type: functional; settings: Lichtheimia corymbifera, 272, 48 h; outline: as §3
Mycobacterium avium [36] = assay: Antimycobacterial activity against Mycobacterium avium 330/80 after 21 days; assay type: functional; settings: 330/80, 504 h
Staphylococcus aureus [37] = assay: Antibacterial activity against methicillin-resistant Staphylococcus aureus H 5996/08 after 48 hrs by microdilution broth method; assay type: functional; settings: H 5996/08, 48 h
[38] = test system: Trichophyton mentagrophytes; assay: Antifungal activity against Trichophyton mentagrophytes 445 after 24 hrs by microdilution broth method; assay type: functional; settings: Trichophyton mentagrophytes, 445, 24 h
Escherichia coli [39] = assay: Antibacterial activity against Escherichia coli CCM4517 after 48 hrs by microdilution broth method; assay type: functional; settings: CCM4517, 48 h; outline: as §1
Staphylococcus aureus [40] = assay: Antibacterial activity against Staphylococcus aureus CCM 4516/08 after 48 hrs by microdilution broth method; assay type: functional; settings: CCM 4516/08, 48 h
[41] = test system: Mycobacterium tuberculosis; assay: Antimycobacterial activity against Mycobacterium tuberculosis H37Rv 331/88 after 21 days; assay type: functional; settings: H37Rv 331/88, 504 h
Candida tropicalis [42] = assay: Antifungal activity against Candida tropicalis 156 after 24 hrs by microdilution broth method; assay type: functional; settings: Candida tropicalis, 156, 24 h; outline: as §3
Mycobacterium kansasii [43] = assay: Antimycobacterial activity against Mycobacterium kansasii 6509/96 after 14 days; assay type: functional; settings: 6509/96, 336 h; outline: as §2

In the case of `O=C(Nc1ccc(Cl)c(Cl)c1)c1ccc([N+](=O)[O-])cc1O`, the MIC [1] is reported as 125 µM (≈ 40.9 µg/mL), the MIC (Klebsiella pneumoniae [2]) is reported as over 500 µM and the MIC (Mycobacterium kansasii [3]) is reported as 8 µM (≈ 2.62 µg/mL). It also gave an MIC (Aspergillus fumigatus [4]) of 31.2 µM (≈ 10.2 µg/mL), an MIC (Enterococcus sp. [5]) of 125 µM (≈ 40.9 µg/mL) and an MIC (Candida tropicalis [6]) of over 250 µM. It also gave an MIC (Staphylococcus aureus [7]) of 1.95 µM (≈ 0.638 µg/mL), an MIC (Pichia kudriavzevii [8]) of 7.81 µM (≈ 2.55 µg/mL) and an MIC (Trichosporon asahii [9]) of 15.6 µM (≈ 5.11 µg/mL). For the same molecule, the “Selectivity Index” value [10] was 0.175, the MIC (Klebsiella pneumoniae [11]) was over 500 µM and the MIC [12] was 1.95 µM (≈ 0.638 µg/mL). For the same molecule, the MIC (Nakaseomyces glabratus [13]) was 31.2 µM (≈ 10.2 µg/mL), the MIC (Nakaseomyces glabratus [14]) was 62.5 µM (≈ 20.4 µg/mL) and the MIC (Enterococcus sp. [15]) was 500 µM (≈ 164 µg/mL). For the same molecule, the MIC (Pseudomonas aeruginosa [16]) was over 500 µM, the MIC (Aspergillus fumigatus [17]) was 31.2 µM (≈ 10.2 µg/mL) and the MIC (Mycobacterium kansasii [18]) was 8 µM (≈ 2.62 µg/mL). For the same molecule, the MIC [19] was 4 µM (≈ 1.31 µg/mL), the MIC (Mycobacterium avium [20]) was 32 µM (≈ 10.5 µg/mL) and the MIC (Trichosporon asahii [21]) was 7.81 µM (≈ 2.55 µg/mL). It also gave an MIC (Candida albicans [22]) of 62.5 µM (≈ 20.4 µg/mL), an MIC (Pichia kudriavzevii [23]) of 15.6 µM (≈ 5.11 µg/mL) and an MIC (Staphylococcus aureus [24]) of 3.9 µM (≈ 1.28 µg/mL). For the same molecule, the MIC (Pseudomonas aeruginosa [25]) was over 500 µM, the MIC (Klebsiella pneumoniae [26]) was over 500 µM and the MIC (Mycobacterium kansasii [27]) was 4 µM (≈ 1.31 µg/mL). The IC50 (HepG2) was 1400 nM, the MIC (Mycobacterium kansasii [28]) was 16 µM (≈ 5.23 µg/mL) and the MIC (Candida albicans [29]) was 62.5 µM (≈ 20.4 µg/mL). For the same molecule, the MIC (Escherichia coli [30]) was over 500 µM, the MIC (Klebsiella pneumoniae [31]) was over 500 µM and the MIC (Mycobacterium kansasii [32]) was 8 µM (≈ 2.62 µg/mL). The MIC [33] was 1.95 µM (≈ 0.638 µg/mL), the MIC (Lichtheimia corymbifera [34]) was 31.2 µM (≈ 10.2 µg/mL) and the MIC (Lichtheimia corymbifera [35]) was 31.2 µM (≈ 10.2 µg/mL). For the same molecule, the MIC (Mycobacterium avium [36]) was 62.5 µM (≈ 20.4 µg/mL), the MIC (Staphylococcus aureus [37]) was 1.95 µM (≈ 0.638 µg/mL) and the MIC [38] was 125 µM (≈ 40.9 µg/mL). The MIC (Escherichia coli [39]) was over 500 µM, the MIC (Staphylococcus aureus [40]) was 3.9 µM (≈ 1.28 µg/mL) and the MIC [41] was 8 µM (≈ 2.62 µg/mL). It also gave an MIC (Candida tropicalis [42]) of 125 µM (≈ 40.9 µg/mL) and an MIC (Mycobacterium kansasii [43]) of 16 µM (≈ 5.23 µg/mL).
